Active and inactive are the calls of the source. The calls are words filed in the database; no cut-off is given here.
Assays:
[1] = Cmax in Balb/c mouse at 10 mg/kg, po; assay type: ADME, organism-based; set-up: dose 10 mg/kg, route oral; conditions: in vivo
Procedure, shortened: (§1)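 Balb/c mice given a single intravenous dose of 2 mg/kg or an oral dose of 10 mg/kg. Plasma exposure was followed to derive Cmax, Tmax, AUC, t1/2, clearance, Vss and oral bioavailability (F).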

Mus musculus [2] = test: Inhibition of IL2/IL23-induced IL22 production in po bid dosed C57BL/6 mouse treated 30 mins prior to 24 hrs IL2 challenge followed by IL2/IL23 addition at 0,7 and 23 hrs measured after 7 hrs post last IL2/IL23 challenge; assay type: functional, organism-based
Procedure, shortened: (§2)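 Naive mice were challenged three times with IL-2 plus IL-23 (first at 0 and 7 h) and dosed orally bid at 5, 15 or 50 mg/kg. Serum cytokines were measured 7 h after the final IL-2/IL-23 administration. An anti-IL-23 antibody served as positive control.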

[3] = AUC in Balb/c mouse at 2 mg/kg, iv; assay type: ADME, organism-based; conditions: in vivo; procedure, shortened: as §1
Mus musculus [4] = test: Inhibition of IL2/IL23-induced IL17F production in po bid dosed C57BL/6 mouse treated 30 mins prior to 24 hrs IL2 challenge followed by IL2/IL23 addition at 0,7 and 23 hrs measured after 7 hrs post last IL2/IL23 challenge; assay type: functional, organism-based; procedure, shortened: as §2
[5] = Clearance in Balb/c mouse at 2 mg/kg, iv; assay type: ADME, organism-based; conditions: in vivo; procedure, shortened: as §1
[6] = molecular target: T1, Oxysterols receptor LXR-alpha (Homo sapiens, UniProt Q13133); test: Agonist activity at LXRalpha (unknown origin) expressed in African green monkey CV1 cells; assay type: cell-based
T1 sequence (Q13133 whole entry): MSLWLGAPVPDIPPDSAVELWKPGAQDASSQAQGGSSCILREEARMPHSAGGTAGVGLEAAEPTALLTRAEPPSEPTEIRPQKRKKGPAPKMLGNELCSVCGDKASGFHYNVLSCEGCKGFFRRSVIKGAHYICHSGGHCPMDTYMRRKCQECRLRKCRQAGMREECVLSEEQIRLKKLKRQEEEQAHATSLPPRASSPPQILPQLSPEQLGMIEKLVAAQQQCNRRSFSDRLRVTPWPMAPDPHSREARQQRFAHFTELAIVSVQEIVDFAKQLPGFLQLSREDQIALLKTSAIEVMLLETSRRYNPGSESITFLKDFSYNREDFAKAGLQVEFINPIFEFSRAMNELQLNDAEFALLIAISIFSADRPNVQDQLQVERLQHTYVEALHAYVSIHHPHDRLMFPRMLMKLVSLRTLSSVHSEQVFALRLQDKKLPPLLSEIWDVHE

[7] = molecular target: T2, Nuclear receptor ROR-alpha (Homo sapiens) (UniProt P35398); test: Inverse agonist activity at GAL4-fused RORalpha LBD (272 to 556 residues) (unknown origin) expressed in human Jurkat cells measured after 18 hrs by native IL17 promoter driven steady-glo luciferase assay; assay type: cell-based
T2 sequence (whole entry): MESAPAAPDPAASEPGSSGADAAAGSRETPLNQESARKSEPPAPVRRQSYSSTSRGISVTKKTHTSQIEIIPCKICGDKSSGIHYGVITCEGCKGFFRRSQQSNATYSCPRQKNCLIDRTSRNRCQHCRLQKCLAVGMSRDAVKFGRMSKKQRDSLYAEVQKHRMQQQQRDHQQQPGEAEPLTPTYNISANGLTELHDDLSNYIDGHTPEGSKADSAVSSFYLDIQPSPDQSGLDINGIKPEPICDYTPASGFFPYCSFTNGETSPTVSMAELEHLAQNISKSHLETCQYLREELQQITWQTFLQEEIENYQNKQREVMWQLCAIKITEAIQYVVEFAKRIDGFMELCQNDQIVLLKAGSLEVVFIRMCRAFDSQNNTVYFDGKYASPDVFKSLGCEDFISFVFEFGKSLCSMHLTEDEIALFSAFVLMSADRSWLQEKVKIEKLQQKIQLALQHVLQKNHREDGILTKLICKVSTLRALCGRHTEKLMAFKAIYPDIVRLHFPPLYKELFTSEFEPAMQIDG

[8] = Volume of distribution at steady state in Balb/c mouse at 2 mg/kg, iv; assay type: ADME, organism-based; conditions: in vivo, read-out: Vdss; procedure, shortened: as §1
Mus musculus [9] = test: Inhibition of IL2/IL23-induced IL6 production in po bid dosed C57BL/6 mouse treated 30 mins prior to 24 hrs IL2 challenge followed by IL2/IL23 addition at 0,7 and 23 hrs measured after 7 hrs post last IL2/IL23 challenge; assay type: functional, organism-based; procedure, shortened: as §2
Mus musculus [10] = test: Inhibition of IL2/IL23-induced IL17F production in C57BL/6 mouse at 15 mg/kg, po bid treated 30 mins prior to 24 hrs IL2 challenge followed by IL2/IL23 addition at 0,7 and 23 hrs measured after 7 hrs post last IL2/IL23 challenge relative to control; assay type: functional; conditions: C57BL/6, po; procedure, shortened: as §2
[11] = Stability in mouse liver microsomes assessed as parent compound remaining after 10 mins; assay type: ADME, Microsome; conditions: read-out: Stability
Procedure, shortened: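 Rough stability screen: compound incubated with mouse liver microsomes for 10 min, reported as percentage of parent remaining.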

Cytochrome P450 2C19 = Cytochrome P450 2C19 (Homo sapiens, UniProt P33261); test: Inhibition of CYP2C19 (unknown origin); assay type: ADME
Chain of Cytochrome P450 2C19 (P33261 whole entry): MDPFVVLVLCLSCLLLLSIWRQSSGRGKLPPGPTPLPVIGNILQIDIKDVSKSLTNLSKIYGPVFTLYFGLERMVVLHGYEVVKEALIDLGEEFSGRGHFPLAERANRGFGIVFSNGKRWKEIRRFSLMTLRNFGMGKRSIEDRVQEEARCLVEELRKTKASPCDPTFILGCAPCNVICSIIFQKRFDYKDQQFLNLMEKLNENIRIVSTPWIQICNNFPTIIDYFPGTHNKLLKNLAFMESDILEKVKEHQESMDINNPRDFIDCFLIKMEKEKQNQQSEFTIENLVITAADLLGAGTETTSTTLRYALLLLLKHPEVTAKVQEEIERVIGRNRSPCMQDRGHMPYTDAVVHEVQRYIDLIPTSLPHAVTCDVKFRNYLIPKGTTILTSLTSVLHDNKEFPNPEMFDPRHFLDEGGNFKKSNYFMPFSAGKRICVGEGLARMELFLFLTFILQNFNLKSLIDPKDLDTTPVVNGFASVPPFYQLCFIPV

[12] = Protein binding in mouse plasma assessed as unbound fraction; assay type: ADME, cell-free
[13] = Inhibition of CYP1B2 (unknown origin); assay type: ADME, Homo sapiens
Cytochrome P450 2C9 = Cytochrome P450 2C9 (Homo sapiens, UniProt P11712); test: Inhibition of CYP2C9 (unknown origin); assay type: ADME
Chain of Cytochrome P450 2C9 (P11712 whole entry): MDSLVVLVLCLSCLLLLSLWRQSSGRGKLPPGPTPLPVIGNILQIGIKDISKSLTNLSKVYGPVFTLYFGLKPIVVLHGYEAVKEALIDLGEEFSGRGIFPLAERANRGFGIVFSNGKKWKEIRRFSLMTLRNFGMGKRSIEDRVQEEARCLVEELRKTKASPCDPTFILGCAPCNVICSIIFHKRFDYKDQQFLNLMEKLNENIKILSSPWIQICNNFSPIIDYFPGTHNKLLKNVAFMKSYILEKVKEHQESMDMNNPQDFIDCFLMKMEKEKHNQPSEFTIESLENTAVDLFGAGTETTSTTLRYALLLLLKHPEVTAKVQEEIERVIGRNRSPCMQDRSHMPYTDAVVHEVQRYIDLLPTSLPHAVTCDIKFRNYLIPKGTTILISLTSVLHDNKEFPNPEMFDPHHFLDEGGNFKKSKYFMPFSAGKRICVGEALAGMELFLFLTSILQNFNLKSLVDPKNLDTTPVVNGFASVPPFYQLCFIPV

Mus musculus [14] = test: Inhibition of IL2/IL23-induced IL17F production in C57BL/6 mouse at 5 mg/kg, po bid treated 30 mins prior to 24 hrs IL2 challenge followed by IL2/IL23 addition at 0,7 and 23 hrs measured after 7 hrs post last IL2/IL23 challenge relative to control; assay type: functional; conditions: C57BL/6, po; procedure, shortened: as §2
[15] = Permeability in human Caco2 cells; assay type: ADME, cell-based; conditions: Caco-2, read-out: permeability
Procedure, shortened: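 Caco-2 monolayer permeability, reported as permeation coefficient in nm/s; an efflux ratio was also determined.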

Mus musculus [16] = test: Protection against IL23-induced acanthosis C57BL/6 mouse model of psoriasis assessed as reduction in ear swelling at 10 to 50 mg/kg, po bid for 10 days treated 2 hrs prior to IL23 challenge every other day for 10 days measured on day 11; assay type: functional, organism-based

Cmax [1]: 6.6 µM
AUC [3]: 7.4 µM·h
clearance [5]: 7.2 mL/min/kg
EC50 [6]: > 7.5 µM
Activity [7]: inactive
Vd [8]: 3.4 L/kg
remaining at 10 min [11]: 86%
IC50 (Cytochrome P450 2C19): > 20 µM
fraction unbound [12]: 0.105
IC50 [13]: > 20 µM
IC50 (Cytochrome P450 2C9): > 20 µM
Papp [15]: 12 ×10⁻⁶ cm/s
SMILES: O=C(O)[C@H]1CC[C@H](C(=O)N2CC[C@](c3ccc(C(F)(C(F)(F)F)C(F)(F)F)cc3)(S(=O)(=O)c3ccc(F)cc3)C2)CC1
inhibition (Mus musculus [2]): Dose-dependent effect
inhibition (Mus musculus [4]): Dose-dependent effect
inhibition (Mus musculus [9]): Dose-dependent effect
inhibition in vivo at 15 mg/kg (Mus musculus [10]): 77%
inhibition in vivo at 5 mg/kg (Mus musculus [14]): 47%
Activity (Mus musculus [16]): Active
